# Assay results from the M2OR odorant receptor database.
# Legend:
# Conditions in all cases: stereoisomer not certain
# OR1A1 (Homo sapiens) = biological target: T1, OR1A1 (Homo sapiens) (UniProt Q9P1Q5)
# T1 sequence (whole entry): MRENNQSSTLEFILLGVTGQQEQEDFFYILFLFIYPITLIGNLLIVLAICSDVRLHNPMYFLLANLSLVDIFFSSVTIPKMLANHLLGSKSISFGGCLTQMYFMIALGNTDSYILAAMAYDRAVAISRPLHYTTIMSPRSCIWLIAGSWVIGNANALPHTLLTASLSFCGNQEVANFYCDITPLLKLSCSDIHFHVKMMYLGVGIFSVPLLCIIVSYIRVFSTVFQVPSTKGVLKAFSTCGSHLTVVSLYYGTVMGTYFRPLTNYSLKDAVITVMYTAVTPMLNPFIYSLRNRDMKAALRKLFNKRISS
# In short: (§1)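 Each entry records the cell line, G-protein, co-transfected protein and tags used. Methods varied with the source, often transient luciferase assays in mammalian cell lines. A receptor–molecule pair is called responsive (active) if the original authors judged its signal statistically different from baseline and non-responsive (inactive) otherwise.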
# OR13H1 (Homo sapiens) = biological target: T2, OR13H1 (Homo sapiens) (UniProt Q8NG92)
# T2 sequence (whole entry): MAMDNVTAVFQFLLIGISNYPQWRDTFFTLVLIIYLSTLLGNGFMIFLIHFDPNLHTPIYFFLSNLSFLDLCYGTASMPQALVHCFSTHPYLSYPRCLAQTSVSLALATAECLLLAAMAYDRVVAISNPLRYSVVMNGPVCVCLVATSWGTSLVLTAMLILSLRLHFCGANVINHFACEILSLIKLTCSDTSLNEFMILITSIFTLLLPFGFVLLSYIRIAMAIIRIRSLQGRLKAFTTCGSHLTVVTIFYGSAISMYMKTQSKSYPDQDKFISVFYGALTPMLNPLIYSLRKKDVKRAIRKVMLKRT
# In short: as §1
# OR13J1 (Homo sapiens) = biological target: T3, OR13J1 (Homo sapiens) (UniProt Q8NGT2)
# T3 sequence (whole entry): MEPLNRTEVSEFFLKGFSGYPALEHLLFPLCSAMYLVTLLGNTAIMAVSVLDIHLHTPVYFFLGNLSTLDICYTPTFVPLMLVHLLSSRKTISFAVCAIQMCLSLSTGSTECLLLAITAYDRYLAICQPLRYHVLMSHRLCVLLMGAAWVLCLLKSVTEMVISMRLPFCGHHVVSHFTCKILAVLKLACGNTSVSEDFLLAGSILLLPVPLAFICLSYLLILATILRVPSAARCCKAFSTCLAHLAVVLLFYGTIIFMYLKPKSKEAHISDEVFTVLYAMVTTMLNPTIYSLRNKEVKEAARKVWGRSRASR
# In short: as §1
# OR14A16 (Homo sapiens) = biological target: T4, OR14A16 (Homo sapiens) (UniProt Q8NHC5)
# T4 sequence (whole entry): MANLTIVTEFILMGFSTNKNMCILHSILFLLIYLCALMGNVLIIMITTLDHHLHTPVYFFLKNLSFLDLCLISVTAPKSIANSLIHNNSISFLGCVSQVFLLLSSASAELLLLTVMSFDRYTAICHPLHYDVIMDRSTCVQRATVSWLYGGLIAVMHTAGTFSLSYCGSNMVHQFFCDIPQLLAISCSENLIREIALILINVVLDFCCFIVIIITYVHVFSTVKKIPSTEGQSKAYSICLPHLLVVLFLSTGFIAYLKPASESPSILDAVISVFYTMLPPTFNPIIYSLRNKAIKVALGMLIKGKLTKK
# In short: as §1
# OR14A2 (Homo sapiens) = biological target: T5, OR14A2 (Homo sapiens) (UniProt Q96R54)
# T5 sequence (whole entry): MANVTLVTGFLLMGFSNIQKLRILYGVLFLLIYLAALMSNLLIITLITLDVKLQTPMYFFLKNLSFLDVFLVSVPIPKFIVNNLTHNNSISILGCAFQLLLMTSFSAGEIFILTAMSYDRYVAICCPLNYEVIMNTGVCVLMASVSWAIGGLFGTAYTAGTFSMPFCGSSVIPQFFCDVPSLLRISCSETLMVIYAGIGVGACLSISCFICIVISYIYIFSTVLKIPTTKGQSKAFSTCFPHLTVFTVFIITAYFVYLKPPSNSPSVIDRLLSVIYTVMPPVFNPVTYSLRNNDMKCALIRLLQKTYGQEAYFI
# In short: as §1
# OR14C36 (Homo sapiens) = biological target: T6, OR14C36 (Homo sapiens) (UniProt Q8NHC7)
# T6 sequence (whole entry): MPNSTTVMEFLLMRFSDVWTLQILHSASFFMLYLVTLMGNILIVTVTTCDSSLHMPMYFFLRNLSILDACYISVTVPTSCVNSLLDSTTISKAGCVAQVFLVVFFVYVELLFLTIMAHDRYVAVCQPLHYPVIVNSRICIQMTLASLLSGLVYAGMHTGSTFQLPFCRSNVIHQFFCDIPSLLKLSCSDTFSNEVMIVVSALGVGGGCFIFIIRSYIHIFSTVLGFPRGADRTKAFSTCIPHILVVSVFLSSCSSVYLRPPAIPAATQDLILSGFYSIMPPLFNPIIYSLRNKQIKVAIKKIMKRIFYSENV
# In short: as §1
# OR14I1 (Homo sapiens) = biological target: T7, OR14I1 (Homo sapiens) (UniProt A6ND48)
# T7 sequence (whole entry): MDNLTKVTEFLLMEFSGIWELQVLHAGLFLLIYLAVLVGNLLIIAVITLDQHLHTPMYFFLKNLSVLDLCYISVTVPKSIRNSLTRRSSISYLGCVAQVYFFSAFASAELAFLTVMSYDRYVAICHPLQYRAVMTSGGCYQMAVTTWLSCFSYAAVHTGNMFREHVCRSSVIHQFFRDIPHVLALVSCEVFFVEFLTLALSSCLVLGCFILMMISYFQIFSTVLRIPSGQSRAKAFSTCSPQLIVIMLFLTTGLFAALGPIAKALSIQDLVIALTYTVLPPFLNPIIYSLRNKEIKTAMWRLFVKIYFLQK
# In short: as §1
# OR14J1 (Homo sapiens) = biological target: T8, OR14J1 (Homo sapiens) (UniProt Q9UGF5)
# T8 sequence (whole entry): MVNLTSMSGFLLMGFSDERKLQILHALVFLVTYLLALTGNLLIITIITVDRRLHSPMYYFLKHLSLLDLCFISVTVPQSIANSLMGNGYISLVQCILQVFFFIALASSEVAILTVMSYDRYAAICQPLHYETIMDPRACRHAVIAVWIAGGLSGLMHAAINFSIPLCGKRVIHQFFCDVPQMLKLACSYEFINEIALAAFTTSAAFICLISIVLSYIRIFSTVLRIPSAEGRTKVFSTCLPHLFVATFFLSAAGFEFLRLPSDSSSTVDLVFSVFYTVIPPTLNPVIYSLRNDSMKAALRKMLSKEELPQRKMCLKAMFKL
# In short: as §1
# OR14K1 (Homo sapiens) = biological target: T9, OR14K1 (Homo sapiens) (UniProt Q8NGZ2)
# T9 sequence (whole entry): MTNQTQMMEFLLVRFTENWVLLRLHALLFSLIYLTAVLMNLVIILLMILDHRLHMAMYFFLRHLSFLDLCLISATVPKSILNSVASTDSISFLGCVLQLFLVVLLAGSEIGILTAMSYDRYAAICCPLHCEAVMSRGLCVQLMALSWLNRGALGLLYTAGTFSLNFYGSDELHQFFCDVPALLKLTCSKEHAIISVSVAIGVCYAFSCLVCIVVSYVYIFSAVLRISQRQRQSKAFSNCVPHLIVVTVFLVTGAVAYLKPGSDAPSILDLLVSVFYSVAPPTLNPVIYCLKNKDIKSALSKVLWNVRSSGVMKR
# In short: as §1
# OR1A1 A154T N155S = test system: OR1A1 A154T N155S
# In short: as §1
# [1] = test system: OR1A1 G108A N109K A154T N155S
# In short: as §1
# OR1A1 G108A N109K = test system: OR1A1 G108A N109K
# In short: as §1
# OR1A1 G108A = test system: OR1A1 G108A
# In short: as §1
# OR1A1 I114T = test system: OR1A1 I114T
# In short: as §1
# OR1A1 I205V = test system: OR1A1 I205V
# In short: as §1
# OR1A1 N109K = test system: OR1A1 N109K
# In short: as §1
# OR1A1 T110A = test system: OR1A1 T110A
# In short: as §1
# OR1A1 T277V = test system: OR1A1 T277V
# In short: as §1
# OR1A1 T99M = test system: OR1A1 T99M
# In short: as §1
# OR1A1 V254T = test system: OR1A1 V254T
# In short: as §1
# Chain of OR1A1 G108A (as listed by the source, stated change not applied): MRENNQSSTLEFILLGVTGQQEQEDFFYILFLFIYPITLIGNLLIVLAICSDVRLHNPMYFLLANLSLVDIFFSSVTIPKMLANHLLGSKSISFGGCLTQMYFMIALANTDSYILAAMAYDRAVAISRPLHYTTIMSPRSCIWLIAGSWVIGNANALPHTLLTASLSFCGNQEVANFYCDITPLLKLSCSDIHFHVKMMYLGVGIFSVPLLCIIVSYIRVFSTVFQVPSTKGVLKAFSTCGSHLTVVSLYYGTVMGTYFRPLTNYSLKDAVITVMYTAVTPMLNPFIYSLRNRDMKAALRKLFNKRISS
# Chain of OR1A1 I205V (as listed by the source, stated change not applied): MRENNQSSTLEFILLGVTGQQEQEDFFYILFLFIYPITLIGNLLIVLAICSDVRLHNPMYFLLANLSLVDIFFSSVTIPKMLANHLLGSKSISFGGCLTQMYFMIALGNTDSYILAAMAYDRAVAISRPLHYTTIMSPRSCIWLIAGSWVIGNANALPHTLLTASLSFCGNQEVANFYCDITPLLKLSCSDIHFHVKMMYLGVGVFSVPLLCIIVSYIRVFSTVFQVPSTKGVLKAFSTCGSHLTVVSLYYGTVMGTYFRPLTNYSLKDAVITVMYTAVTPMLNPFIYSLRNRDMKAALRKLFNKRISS
# Chain of OR1A1 T99M (as listed by the source, stated change not applied): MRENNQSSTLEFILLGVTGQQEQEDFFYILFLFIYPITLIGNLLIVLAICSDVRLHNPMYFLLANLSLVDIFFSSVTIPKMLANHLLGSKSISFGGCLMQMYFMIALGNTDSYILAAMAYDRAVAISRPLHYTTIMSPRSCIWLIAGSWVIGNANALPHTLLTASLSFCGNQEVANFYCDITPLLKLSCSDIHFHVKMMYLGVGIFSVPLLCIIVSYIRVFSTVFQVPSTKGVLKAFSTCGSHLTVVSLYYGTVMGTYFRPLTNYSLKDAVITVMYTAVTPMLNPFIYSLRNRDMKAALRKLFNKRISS
# Chain of OR1A1 N109K (as listed by the source, stated change not applied): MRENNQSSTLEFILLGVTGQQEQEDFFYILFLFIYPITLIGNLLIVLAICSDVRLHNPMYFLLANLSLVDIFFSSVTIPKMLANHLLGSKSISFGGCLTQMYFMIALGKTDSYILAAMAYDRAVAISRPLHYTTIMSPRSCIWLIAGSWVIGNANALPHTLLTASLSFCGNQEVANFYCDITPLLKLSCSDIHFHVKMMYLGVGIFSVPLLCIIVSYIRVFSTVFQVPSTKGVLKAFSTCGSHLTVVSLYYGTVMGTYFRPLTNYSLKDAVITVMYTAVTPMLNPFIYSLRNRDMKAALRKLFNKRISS
# Chain of OR1A1 V254T (as listed by the source, stated change not applied): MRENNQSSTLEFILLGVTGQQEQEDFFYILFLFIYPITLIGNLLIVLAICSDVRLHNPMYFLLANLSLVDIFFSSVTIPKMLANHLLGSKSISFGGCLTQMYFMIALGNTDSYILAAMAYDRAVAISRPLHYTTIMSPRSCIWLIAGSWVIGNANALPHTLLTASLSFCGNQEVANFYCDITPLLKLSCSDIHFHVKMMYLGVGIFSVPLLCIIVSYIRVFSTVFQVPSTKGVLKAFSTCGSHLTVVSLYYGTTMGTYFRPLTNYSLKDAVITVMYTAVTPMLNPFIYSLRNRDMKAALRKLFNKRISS
# Chain of OR1A1 T277V (as listed by the source, stated change not applied): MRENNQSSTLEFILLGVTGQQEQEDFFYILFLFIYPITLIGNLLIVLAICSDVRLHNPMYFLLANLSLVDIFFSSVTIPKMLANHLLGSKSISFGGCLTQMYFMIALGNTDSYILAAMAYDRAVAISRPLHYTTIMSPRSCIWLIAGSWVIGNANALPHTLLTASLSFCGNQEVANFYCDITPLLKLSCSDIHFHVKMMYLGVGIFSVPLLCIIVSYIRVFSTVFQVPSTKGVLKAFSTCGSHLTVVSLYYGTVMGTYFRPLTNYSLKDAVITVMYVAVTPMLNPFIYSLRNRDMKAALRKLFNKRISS
# Chain of OR1A1 I114T (as listed by the source, stated change not applied): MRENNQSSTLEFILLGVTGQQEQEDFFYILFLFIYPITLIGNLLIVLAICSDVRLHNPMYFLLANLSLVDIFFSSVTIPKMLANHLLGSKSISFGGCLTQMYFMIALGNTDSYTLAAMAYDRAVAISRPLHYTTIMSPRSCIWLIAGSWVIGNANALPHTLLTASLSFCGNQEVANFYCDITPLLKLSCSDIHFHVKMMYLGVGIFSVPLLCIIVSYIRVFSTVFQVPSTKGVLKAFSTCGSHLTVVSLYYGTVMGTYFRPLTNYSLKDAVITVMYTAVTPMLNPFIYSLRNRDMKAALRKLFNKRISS
# Chain of OR1A1 T110A (as listed by the source, stated change not applied): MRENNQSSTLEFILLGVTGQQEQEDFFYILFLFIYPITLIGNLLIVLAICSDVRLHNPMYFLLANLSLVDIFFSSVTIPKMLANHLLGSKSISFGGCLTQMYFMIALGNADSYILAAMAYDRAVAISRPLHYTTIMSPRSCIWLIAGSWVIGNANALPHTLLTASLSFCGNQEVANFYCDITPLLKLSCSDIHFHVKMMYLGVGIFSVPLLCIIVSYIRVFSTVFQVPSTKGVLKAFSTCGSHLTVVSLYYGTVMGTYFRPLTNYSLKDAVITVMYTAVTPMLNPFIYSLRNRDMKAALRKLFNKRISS
smiles,measurement,setting,value
C=C1CCC2(C(C)C)CC12 (stereo not given),odorant receptor agonist call,OR1A1 (Homo sapiens),inactive
CC1=C(O)C(=O)OC1C (stereo not given),odorant receptor agonist call,OR13H1 (Homo sapiens),inactive
same,odorant receptor agonist call,OR13J1 (Homo sapiens),inactive
same,odorant receptor agonist call,OR14A16 (Homo sapiens),inactive
same,odorant receptor agonist call,OR14A2 (Homo sapiens),inactive
same,odorant receptor agonist call,OR14C36 (Homo sapiens),inactive
same,odorant receptor agonist call,OR14I1 (Homo sapiens),inactive
same,odorant receptor agonist call,OR14J1 (Homo sapiens),inactive
same,odorant receptor agonist call,OR14K1 (Homo sapiens),inactive
same,odorant receptor agonist call,OR1A1 (Homo sapiens),inactive
CCC1OC(C)=C(O)C1=O (stereo not given),odorant receptor agonist call,OR13H1 (Homo sapiens),inactive
same,odorant receptor agonist call,OR13J1 (Homo sapiens),inactive
same,odorant receptor agonist call,OR14A16 (Homo sapiens),inactive
same,odorant receptor agonist call,OR14A2 (Homo sapiens),inactive
same,odorant receptor agonist call,OR14C36 (Homo sapiens),inactive
same,odorant receptor agonist call,OR14I1 (Homo sapiens),inactive
same,odorant receptor agonist call,OR14J1 (Homo sapiens),inactive
same,odorant receptor agonist call,OR14K1 (Homo sapiens),inactive
same,odorant receptor agonist call,OR1A1 (Homo sapiens),inactive
CC(CC=O)CCCC(C)(C)O (stereo not given),odorant receptor agonist call,OR1A1 (Homo sapiens),active
CCCC(S)CCO (stereo not given),odorant receptor agonist call,OR1A1 (Homo sapiens),inactive
CCc1nccnc1CC,odorant receptor agonist call,OR1A1 (Homo sapiens),inactive
CC1CCCCCCCCCCCCC(=O)C1 (stereo not given),odorant receptor agonist call,OR13H1 (Homo sapiens),inactive
same,odorant receptor agonist call,OR13J1 (Homo sapiens),inactive
same,odorant receptor agonist call,OR14A16 (Homo sapiens),inactive
same,odorant receptor agonist call,OR14A2 (Homo sapiens),inactive
same,odorant receptor agonist call,OR14C36 (Homo sapiens),inactive
same,odorant receptor agonist call,OR14I1 (Homo sapiens),inactive
same,odorant receptor agonist call,OR14J1 (Homo sapiens),inactive
same,odorant receptor agonist call,OR14K1 (Homo sapiens),inactive
same,odorant receptor agonist call,OR1A1 (Homo sapiens),active
CCCCCC(=O)OCC,odorant receptor agonist call,OR1A1 (Homo sapiens),active
CC1=NC(C)C(C)S1 (stereo not given),odorant receptor agonist call,OR13H1 (Homo sapiens),inactive
same,odorant receptor agonist call,OR13J1 (Homo sapiens),inactive
same,odorant receptor agonist call,OR14A16 (Homo sapiens),inactive
same,odorant receptor agonist call,OR14A2 (Homo sapiens),inactive
same,odorant receptor agonist call,OR14C36 (Homo sapiens),inactive
same,odorant receptor agonist call,OR14I1 (Homo sapiens),inactive
same,odorant receptor agonist call,OR14J1 (Homo sapiens),inactive
same,odorant receptor agonist call,OR14K1 (Homo sapiens),inactive
same,odorant receptor agonist call,OR1A1 (Homo sapiens),inactive
Cc1cnc(C)c(C)n1,odorant receptor agonist call,OR13H1 (Homo sapiens),inactive
same,odorant receptor agonist call,OR13J1 (Homo sapiens),inactive
same,odorant receptor agonist call,OR14A16 (Homo sapiens),inactive
same,odorant receptor agonist call,OR14A2 (Homo sapiens),inactive
same,odorant receptor agonist call,OR14C36 (Homo sapiens),inactive
same,odorant receptor agonist call,OR14I1 (Homo sapiens),inactive
same,odorant receptor agonist call,OR14J1 (Homo sapiens),inactive
same,odorant receptor agonist call,OR14K1 (Homo sapiens),inactive
same,odorant receptor agonist call,OR1A1 (Homo sapiens),inactive
CCCCC(S)C(C)CO (stereo not given),odorant receptor agonist call,OR13H1 (Homo sapiens),inactive
same,odorant receptor agonist call,OR13J1 (Homo sapiens),inactive
same,odorant receptor agonist call,OR14A16 (Homo sapiens),inactive
same,odorant receptor agonist call,OR14A2 (Homo sapiens),inactive
same,odorant receptor agonist call,OR14C36 (Homo sapiens),inactive
same,odorant receptor agonist call,OR14I1 (Homo sapiens),inactive
same,odorant receptor agonist call,OR14J1 (Homo sapiens),inactive
same,odorant receptor agonist call,OR14K1 (Homo sapiens),inactive
same,odorant receptor agonist call,OR1A1 (Homo sapiens),inactive
CCC1OC(=O)C(O)=C1C (stereo not given),odorant receptor agonist call,OR13H1 (Homo sapiens),inactive
same,odorant receptor agonist call,OR13J1 (Homo sapiens),inactive
same,odorant receptor agonist call,OR14A16 (Homo sapiens),inactive
same,odorant receptor agonist call,OR14A2 (Homo sapiens),inactive
same,odorant receptor agonist call,OR14C36 (Homo sapiens),inactive
same,odorant receptor agonist call,OR14I1 (Homo sapiens),inactive
same,odorant receptor agonist call,OR14J1 (Homo sapiens),inactive
same,odorant receptor agonist call,OR14K1 (Homo sapiens),inactive
same,odorant receptor agonist call,OR1A1 (Homo sapiens),inactive
Cc1ccc(O)cc1,odorant receptor agonist call,OR1A1 (Homo sapiens),inactive
CCOC(C)OCC,odorant receptor agonist call,OR1A1 (Homo sapiens),inactive
CCC(S)C(C)CO (stereo not given),odorant receptor agonist call,OR13H1 (Homo sapiens),inactive
same,odorant receptor agonist call,OR13J1 (Homo sapiens),inactive
same,odorant receptor agonist call,OR14A16 (Homo sapiens),inactive
same,odorant receptor agonist call,OR14A2 (Homo sapiens),inactive
same,odorant receptor agonist call,OR14C36 (Homo sapiens),inactive
same,odorant receptor agonist call,OR14I1 (Homo sapiens),inactive
same,odorant receptor agonist call,OR14J1 (Homo sapiens),inactive
same,odorant receptor agonist call,OR14K1 (Homo sapiens),inactive
same,odorant receptor agonist call,OR1A1 (Homo sapiens),inactive
CC(C)=CCCC(C)CCO (stereo not given),odorant receptor agonist call,OR1A1 A154T N155S,active
same,odorant receptor agonist call,[1],inactive
same,odorant receptor agonist call,OR1A1 G108A N109K,inactive
same,odorant receptor agonist call,OR1A1 G108A,inactive
same,odorant receptor agonist call,OR1A1 I114T,active
same,odorant receptor agonist call,OR1A1 I205V,active
same,odorant receptor agonist call,OR1A1 N109K,inactive
same,odorant receptor agonist call,OR1A1 T110A,active
same,odorant receptor agonist call,OR1A1 T277V,active
same,odorant receptor agonist call,OR1A1 T99M,active
same,odorant receptor agonist call,OR1A1 V254T,active
